Results reported in the EternaBench riboswitch data.

Tested on: MS2 coat protein
Test: apparent Kd, MS2 coat protein; higher = weaker binding; RNA-MaP array; FMN 200 µM where present
How it was run: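 Designs were transcribed by stalled E. coli RNA polymerase on Illumina sequencing-chip clusters. They were titrated with SNAP-549-labelled MS2 coat protein from 0.7 or 1.5 nM, doubling to 3 µM, in 100 mM Tris-HCl pH 7.5, 80 mM KCl, 4 mM MgCl2, BSA, DTT, yeast tRNA and Tween-20, without and then with constant ligand. The apparent Kd is the median of filtered per-cluster fits after normalisation of green signal to red-channel RNA signal and control-cluster median Fmax.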

[1] = designed as: OFF switch for flavin mononucleotide, no ligand
[2] = ligand present: flavin mononucleotide, designed as: OFF switch for flavin mononucleotide
[3] = designed as: ON switch for flavin mononucleotide, no ligand
[4] = ligand present: flavin mononucleotide, designed as: ON switch for flavin mononucleotide

Sequence | apparent Kd [1] [nM] | apparent Kd [2] [nM] | apparent Kd [3] [nM] | apparent Kd [4] [nM]
CUUUUGUGAGGAUAUCAGUAGUAAAAAAAUAAAUUUACUACUGAGAAGGCACAUGAGGAUCACCCAUGUUCCUC | 42.2 | 296 | – | –
UGCUGACGAGGAUAUACAUGAGGAUCACCCAUGUUGGUUCAGCGACUUCGGUCGCAAUGUAGAAGGCGUCAGCU | 410 | 277 | – | –
UAUAUAUAGUAAGGAUAUGUAUUUAUUUUAUAAACAGAAGGUACUGACAUGAGGAUCACCCAUGUUUUAGUGUGGGCAUGUAGA | 89.1 | 128 | – | –
CGAACUCCGUAGAAGGGUGACAUGAGGAUCACCCAUGUGCGAGCGGAGGGAGUCAGCGGCUCGCCACAGGAUAUACGGAGCACG | – | – | 49.4 | 107
GCUACUACAUGAGGAUCACCCAUGUAUCCGUAGCGGGCCGCACAGGAUAUCAACCUCGGAAGAGGUGAGAAGGGUGAUACUCAU | – | – | 23.2 | 38.1
AUCCAGCGAGGAUAUACUUUGAUUUUUUCGUUUUGUCUCGAACAUGAGGAUCACCCAUGUAGAAGGUGCUUCAC | 67.1 | 59.8 | – | –
AUAAAACAUGAGGAUCACCCAUGUCAACAAAGUCGAGGAUAUGGGUAAAUAAAAUAAGAACCAGAAGGCGAAUAAU | – | – | 597 | 132
AAGACUAGAGGAUAUACAUGAGGAUCACCCAUGUAACUGUCAGGUGACUGACGGAAAAGUAGAAGGCUAGUCAA | 16.6 | 20 | – | –
CGACGAGUGGAGAAGGACUUUGACUAGCACAGGGUAGGAUAUCCACAUGAGGAUCACCCAUGUAGGAUACUUAUUGGGCCGCCU | 6.96 | 22.8 | – | –
GUGUUACAUGAGGAUCACCCAUGUGAGGAUAUCAUGCUUCGUAGUAAACUACGAAGUGUGAGAAGGCACAUGAC | 265 | 806 | – | –
AGUCAGAGCAGAGGAUAUAUACAUGAGGAUCACCCAUGUGACUGCCUAUGCUCGAAAGAGUAUGUAUAGAAGGCUGCUCUGACA | 611 | 276 | – | –
UCACGGCUCGGAGGAUAUGACACAUGAGGAUCACCCAUGUGUGUAAGCCAAUAAACCUACAAAUGUCAGAAGGCCGCGCCUCAU | 15.3 | 14.7 | – | –
GGAUAGGACAGAGGAUAUACGUGCUAGAGAUACUAGCAAAGUUUCCUCACAUGAGGAUCACCCAUGUAGAAGGCUGUCCUAUCG | 21.8 | 505 | – | –
UGGAUCAUGGGAGGAUAUCCUCAAGAGACAUGAGGAUCACCCAUGUAUUAUAAGCCGAAAGGCAUGGAGAAGGCCCAUGAUCCU | – | – | 50.3 | 19
AGUUUUGUACAUGAGGAUCACCCAUGUUAAUAUGUGGUAGUCAGAAGGCAUUGAUAGAGUUUUAAUGAGGAUAUGAAUAUUCUG | – | – | 31.8 | 32.3
UUUUAGUCAGGAUAUACAUGAGGAUCACCCAUGUAAAAUUUUAGUUUAAUUUGAAUGUGUAGAAGGGACAUUUU | 24.7 | 22.9 | – | –
UUUUAACAUGAGGAUCACCCAUGUGAGGAUAUCGAUUUUUAUAUUAAUAUUAAUAAAACGAGAAGGCACAUUUU | 123 | 79.3 | – | –
CUGAAGUCAGGAUAUCGUUAAUUUAGUUGUUUGUAUUAGUUCGAGAAGGGACAUGAGGAUCACCCAUGUAAGUU | 33.6 | 51.3 | – | –
AACUAGUCAGGAUAUACGAACAUGUCAAAAAACAUAAAGGGACAUGAGGAUCACCCAUGUAGAAGGGACUAGCA | 177 | 666 | – | –
UUUCCACAUGAGGAUCACCCAUGUAAGGAUAUGUAGCGCGGGCUGGUGUCCGAGUGUUACAGAAGGUGCUGGCG | 26.3 | 33.7 | – | –
GCAACGCCUGACAUGAGGAUCACCCAUGUUAGAUUGUUAUGUCAGGAUAUAGUCUCGAAACGAGACUAGAAGGGAUAUGUUGCU | – | – | 888 | 122
AUCUGCUCGUCAGGAUAUACGUCACUGCGUCAGCAGUGUGGUAAGAUCACAUGAGGAUCACCCAUGUAGAAGGGACGAGCUGAU | 12.9 | 268 | – | –
GUCAGCUCGUGAGGAUAUACAUGUGCUGGAGACAGCAUUAAAUAAUUCACAUGAGGAUCACCCAUGUAGAAGGCACGAGCUGAU | 17.8 | 38.8 | – | –
AUGGACGUCGUAGGAUAUGUAGGAUUCUCGUACAUGAGGAUCACCCAUGUUGACGUCGAGGACGGACAGAAGGGCGGUGUCCAU | – | – | 42.3 | 8.01

Sequence | apparent Kd [1] [nM] | apparent Kd [2] [nM] | apparent Kd [3] [nM] | apparent Kd [4] [nM]
GUCUGGUUAGGAUAUACAGUGUCCACGAGUUAGUUGCCCUAACAUGAGGAUCACCCAUGUAGAAGGAGCGAGAA | 22.2 | 22.6 | – | –
CGGGAGUCAGGAUAUACGAACAUGUCGCCAGAUGUCAAGGUACAUGAGGAUCACCCAUGUAGAAGGGAGGAGUU | 91.9 | 56.6 | – | –
GUAGCUAUCGGAGGAUAUUCAUACCGGAAACGGACAUGAGGAUCACCCAUGUGGCGAAAGCCAUGGGAGAAGGCCGAUAGCUAC | – | – | 606 | 131
AAGCCCUGAGGAUAUCUCAUCUCGCACAUGAGGAUCACCCAUGUUCUUCUCUGGGUUUCGAGAGAAGGCAGGCCUC | 954 | 641 | – | –
AACCGACAUGAGGAUCACCCAUGUCAGGAUAUGGACUGACAUCGAAAGGAUGGAGGAACCAGAAGGGACUGGGC | 37.1 | 81.6 | – | –
AUAUUUGUGUAGAAGGUACGUGAUUAGUUAUAGUAAGGAUAUACUGACAUGAGGAUCACCCAUGUAUAAAUGGUUAAAUGUUCU | – | – | 27.9 | 20
CGGGCGCGAGUAGGAUAUGUAUAUUUGCCGGGUCCGUGAUCACAUGAGGAUCACCCAUGUGGUAAGCAGAAGGAUUCGGUCCGA | 6.04 | 7.8 | – | –
GUCAGCUCGUGAGGAUAUACAACAGUGCUUCGGCAGUGUAUUAAGAUCACAUGAGGAUCACCCAUGUAGAAGGCACGAGCUGAU | 13.1 | 207 | – | –
CCGCCCUGGAGAGGAUAUGAUCCGUACUAAAGGUCAGAAGGCUCCGAGUUACAUGAGGAUCACCCAUGUAGGGCGGAAAAUAUG | – | – | 6.3 | 5.25
UCGGAAUUCAAGAAGGACAUGAGGAUCACCCAUGUAGGAUAUUGACCCGAAUUGUGGGUUUUGCUGAUGCACUUCCCGAGGACA | – | – | 147 | 11.6
GCAUGUCUUAAGGAUAUGCUUUGGCGUGAGCCGGCAGAAGGUAAGACAUGAGGAUCACCCAUGUUUUCCUAAAA | 20.5 | 140 | – | –
GCGAAUUUGUGAGGAUAUACAUAAUUUAUAACUGUAGAAGGCACAAACCUCAAGACAUGAGGAUCACCCAUGUGGAAUUUCGCU | 131 | 192 | – | –
AGAUAACACCAGAAGGACAUGAGGAUCACCCAUGUAGGAUAUGGGCAUCACUCGAGAAAGAAAAGACCAAGUGGACACGCGGUC | – | – | 117 | 10.7
UCAGGCUUCGAGAAGGACAUGAGGAUCACCCAUGUUAAUUAGAAGCAGCCGUGAGGCUGCAUCAUGUAGGAUAUCGGAGUCUGC | 7.16 | 24.8 | – | –
CCUGUGUGAGGAUAUGGUGUUGGCAAAAAGGAAUAGCUCCUCCAGAAGGCACAUGAGGAUCACCCAUGUCGUGG | 15.2 | 36 | – | –
UUGGACGUCGUAGGAUAUGUAGGGUAUUCCUACAUGAGGAUCACCCAUGUUGACAUGGAAGAAGGACAGAAGGACGAUGUCCAU | – | – | 183 | 4.94
AGCUACGUUUCGUAGCAGCUAGGUGAGGAUAUUCAAUUUUUCACAUGAGGAUCACCCAUGUAUGUGAAGAAGGCGCCUAGAAAU | – | – | 11.1 | 4.98
AACAAGAGGAUCACCCAUGUAACAUGAGGAUCACCCAUGUUCAAGGAUAUGUACAUGAUACAUGUACAGAAGGUGAAUUGGACU | 21 | 36.2 | – | –
AGGAUAGGAAACUUUGUCCAUUGUACAGAAGGCCAACAUGAGGAUCACCCAUGUAAGAAAAGGAUGGAGGAUAUGUAUAGGGCC | – | – | 25.8 | 12.3
GACUUGUCAGGAUAUCUUACAUAAACAUCGUAGUUACAAUUGGAGAAGGGACAUGAGGAUCACCCAUGUUUGGC | 28 | 25.4 | – | –
GCAGCAUCUGCAGGAUAUCAGCACGUGUAGUGCUGAGAAGGGCACAUGAGGAUCACCCAUGUGAUCAAUUAAUAUAGAUGCUGC | 5.78 | 15.8 | – | –
ACCGUAUGAACAUGAGGAUCACCCAUGUAUUCGAAAAGGAAUGAGGAUAUCGAUAGCAAAGCUAUCGAGAAGGCAUGGGACGGU | – | – | 255 | 60.4
UGGUACUAGGGAGGAUAUGGGAAGAUACAUGAGGAUCACCCAUGUUUGAGAAUGCCGAGAGGCAACUAGAAGGCCCUAGUACCU | – | – | 430 | 18.1
GGUUGGCGAGGAUAUACAUGAGGAUCACCCAUGUGGUCCUGUGGCUGGUCAAACCUUUGUAGAAGGCGCGGGUC | 236 | 228 | – | –
